# Measured values taken from ChEMBL document CHEMBL4382246, “Synthesis, biological evaluation, and molecular docking investigation of 3-amidoindoles as potent tubulin polymerization inhibitors” (Eur J Med Chem, 2019).
# Activity calls are given as the source filed them. No cut-off for these calls is given here.
# What was measured:
# [1] = tested on: MDA-MB-231; assay: Cytotoxicity against human MDA-MB-231 cells after 72 hrs by MTT assay; format: functional, cell-based; settings: MDA-MB-231, 72 h
# Method in brief: (§1)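 Lines kept in RPMI-1640 with 10% FBS. Cells were seeded at 2×10³ per well and allowed to attach for 24 h at 37 °C. Medium was then replaced with medium holding serial dilutions from 100 mM DMSO stocks, with 0.1% DMSO as negative control, for 72 h at 37 °C. […] IC50 was fitted from the concentration series as the mean ± SD of three independent experiments run in duplicate.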
# [2] = tested on: MDA-MB-468; assay: Cytotoxicity against human MDA-MB-468 cells after 72 hrs by MTT assay; format: functional, cell-based; settings: MDA-MB-468, 72 h; method in brief: as §1
# [3] = tested on: MCF7; assay: Cytotoxicity against human MCF7 cells after 72 hrs by MTT assay; format: functional, cell-based; settings: MCF7, 72 h; method in brief: as §1
# [4] = tested on: T47D; assay: Cytotoxicity against human T47D cells after 72 hrs by MTT assay; format: functional, cell-based; method in brief: as §1
# [5] = tested on: BT-549; assay: Cytotoxicity against human BT549 cells after 72 hrs by MTT assay; format: functional, cell-based; settings: BT-549, 72 h; method in brief: as §1
# [6] = molecular target: Tubulin (Sus scrofa) (UniProt P02554+P02550); assay: Inhibition of pig brain tubulin polymerization at 10 uM by spectrophotometric analysis relative to control
# Method in brief: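 Tubulin polymerization inhibition was measured with compounds at a final concentration of 10 µM.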
# [7] = tested on: Hs-578T; assay: Cytotoxicity against human Hs578T cells after 72 hrs by MTT assay; format: functional, cell-based; method in brief: as §1
# [8] = tested on: BT-549; assay: Cell cycle arrest in human BT549 cells assessed as accumulation of cells at S phase at 8 uM after 24 hrs by propidium iodide staining-based flow cytometric analysis (reference value: 25.84%); format: functional
# [9] = tested on: BT-549; assay: Cell cycle arrest in human BT549 cells assessed as accumulation of cells at G2/M phase at 8 uM after 24 hrs by propidium iodide staining-based flow cytometric analysis (reference value: 8.88%); format: functional
# [10] = tested on: BT-549; assay: Cell cycle arrest in human BT549 cells assessed as accumulation of cells at G0/G1 phase at 8 uM after 24 hrs by propidium iodide staining-based flow cytometric analysis (reference value: 65.28%); format: functional
# [11] = tested on: BT-549; assay: Cell cycle arrest in human BT549 cells after 24 hrs by propidium iodide staining-based flow cytometric analysis; format: functional
# [12] = tested on: BT-549; assay: Cell cycle arrest in human BT549 cells assessed as accumulation of cells at S phase at 2 uM after 24 hrs by propidium iodide staining-based flow cytometric analysis (reference value: 25.84%); format: functional
# [13] = molecular target: T1, Tubulin alpha (Homo sapiens) (UniProt P0DPH7+P68366+Q71U36+P68363+Q9BQE3+Q6PEY2+A6NHL2+Q9NY65); assay: Disruption of alpha-tubulin in human BT549 cells assessed as loss of cellular structure at 10 uM after 6 hrs by FITC/DAPI staining-based confocal microscopic analysis; format: cell-based
# Method in brief: (§2)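 BT549 cells (2×10⁴ per well) were attached overnight on glass coverslips, then exposed to 10 or 20 µM, or to 0.1% DMSO, for 6 h. Cells were fixed in 4% paraformaldehyde, permeabilized with 0.1% Triton X-100 and blocked in 5% BSA for 60 min. Primary antibodies were α-tubulin mouse and β-tubulin rabbit monoclonals, applied overnight at 4 °C. Secondaries were FITC anti-mouse and Alexa Fluor 555 anti-rabbit, with DAPI for nuclei, and cells were imaged by laser scanning confocal microscopy.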
# [14] = tested on: BT-549; assay: Cell cycle arrest in human BT549 cells assessed as accumulation of cells at G2/M phase at 2 uM after 24 hrs by propidium iodide staining-based flow cytometric analysis (reference value: 8.88%); format: functional
# [15] = tested on: BT-549; assay: Cell cycle arrest in human BT549 cells assessed as accumulation of cells at G2/M phase at 4 uM after 24 hrs by propidium iodide staining-based flow cytometric analysis (reference value: 8.88%); format: functional
# [16] = molecular target: T2, Tubulin beta (Homo sapiens) (UniProt P68371+Q9H4B7+Q13509+P04350+Q3ZCM7+P07437+Q13885+Q9BVA1+Q9BUF5+A6NNZ2); assay: Disruption of beta-tubulin in human BT549 cells assessed as loss of cellular structure at 10 uM after 6 hrs by FITC/DAPI staining-based confocal microscopic analysis; format: cell-based; method in brief: as §2
# [17] = molecular target: T1, Tubulin alpha (Homo sapiens); assay: Disruption of alpha-tubulin in human BT549 cells assessed as short microtubule at 20 uM after 6 hrs by FITC/DAPI staining-based confocal microscopic analysis; format: cell-based; method in brief: as §2
# [18] = tested on: BT-549; assay: Cell cycle arrest in human BT549 cells assessed as accumulation of cells at G0/G1 phase at 4 uM after 24 hrs by propidium iodide staining-based flow cytometric analysis (reference value: 65.28%); format: functional
# [19] = molecular target: T1, Tubulin alpha (Homo sapiens); assay: Disruption of alpha-tubulin in human BT549 cells assessed as round cell shape at 20 uM after 6 hrs by FITC/DAPI staining-based confocal microscopic analysis; method in brief: as §2
# [20] = molecular target: T2, Tubulin beta (Homo sapiens); assay: Disruption of beta-tubulin in human BT549 cells assessed as wrapped microtubule at 20 uM after 6 hrs by DAPI staining-based confocal microscopic analysis
# [21] = molecular target: T1, Tubulin alpha (Homo sapiens); assay: Disruption of alpha-tubulin in human BT549 cells at 10 uM after 6 hrs by FITC/DAPI staining-based confocal microscopic analysis; format: cell-based; method in brief: as §2
# [22] = molecular target: T2, Tubulin beta (Homo sapiens); assay: Disruption of beta-tubulin in human BT549 cells at 10 uM after 6 hrs by FITC/DAPI staining-based confocal microscopic analysis; format: cell-based; method in brief: as §2
# [23] = molecular target: T1, Tubulin alpha (Homo sapiens); assay: Disruption of alpha-tubulin in human BT549 cells assessed as wrapped microtubule at 20 uM after 6 hrs by FITC/DAPI staining-based confocal microscopic analysis; format: cell-based; method in brief: as §2
# [24] = molecular target: Tubulin (Sus scrofa, UniProt P02554+P02550); assay: Inhibition of pig brain tubulin polymerization by spectrophotometric analysis
# [25] = molecular target: T2, Tubulin beta (Homo sapiens); assay: Disruption of beta-tubulin in human BT549 cells assessed as short microtubule at 20 uM after 6 hrs by FITC/DAPI staining-based confocal microscopic analysis; format: cell-based; method in brief: as §2
# [26] = molecular target: T2, Tubulin beta (Homo sapiens); assay: Disruption of beta-tubulin in human BT549 cells assessed as round cell shape at 20 uM after 6 hrs by FITC/DAPI staining-based confocal microscopic analysis; method in brief: as §2
# [27] = tested on: BT-549; assay: Cell cycle arrest in human BT549 cells assessed as accumulation of cells at S phase at 4 uM after 24 hrs by propidium iodide staining-based flow cytometric analysis (reference value: 25.84%); format: functional
# [28] = tested on: BT-549; assay: Cell cycle arrest in human BT549 cells assessed as accumulation of cells at G0/G1 phase at 2 uM after 24 hrs by propidium iodide staining-based flow cytometric analysis (reference value: 65.28%); format: functional
# [29] = molecular target: T1, Tubulin alpha (Homo sapiens); assay: Disruption of alpha-tubulin in human BT549 cells assessed as formation of cellular rounding at 10 uM after 6 hrs by FITC/DAPI staining-based confocal microscopic analysis; format: cell-based; method in brief: as §2
# [30] = molecular target: T2, Tubulin beta (Homo sapiens); assay: Disruption of beta-tubulin in human BT549 cells assessed as formation of cellular rounding at 10 uM after 6 hrs by FITC/DAPI staining-based confocal microscopic analysis; format: cell-based; method in brief: as §2
# Chain of Tubulin (Sus scrofa) (P02550 whole entry, looked up): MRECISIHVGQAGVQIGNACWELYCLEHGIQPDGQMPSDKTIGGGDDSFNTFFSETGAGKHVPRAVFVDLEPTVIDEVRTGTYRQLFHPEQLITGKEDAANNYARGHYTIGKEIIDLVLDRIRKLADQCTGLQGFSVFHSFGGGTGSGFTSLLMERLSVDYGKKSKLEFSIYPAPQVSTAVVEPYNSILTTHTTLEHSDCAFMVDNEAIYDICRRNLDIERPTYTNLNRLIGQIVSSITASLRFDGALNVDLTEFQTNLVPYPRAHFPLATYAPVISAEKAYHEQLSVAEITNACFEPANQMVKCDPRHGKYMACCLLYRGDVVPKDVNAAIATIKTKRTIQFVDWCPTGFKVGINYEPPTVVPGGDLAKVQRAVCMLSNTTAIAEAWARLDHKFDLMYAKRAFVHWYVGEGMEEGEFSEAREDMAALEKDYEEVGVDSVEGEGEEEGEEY
# Chain of Tubulin (Sus scrofa) (P02554 whole entry, looked up): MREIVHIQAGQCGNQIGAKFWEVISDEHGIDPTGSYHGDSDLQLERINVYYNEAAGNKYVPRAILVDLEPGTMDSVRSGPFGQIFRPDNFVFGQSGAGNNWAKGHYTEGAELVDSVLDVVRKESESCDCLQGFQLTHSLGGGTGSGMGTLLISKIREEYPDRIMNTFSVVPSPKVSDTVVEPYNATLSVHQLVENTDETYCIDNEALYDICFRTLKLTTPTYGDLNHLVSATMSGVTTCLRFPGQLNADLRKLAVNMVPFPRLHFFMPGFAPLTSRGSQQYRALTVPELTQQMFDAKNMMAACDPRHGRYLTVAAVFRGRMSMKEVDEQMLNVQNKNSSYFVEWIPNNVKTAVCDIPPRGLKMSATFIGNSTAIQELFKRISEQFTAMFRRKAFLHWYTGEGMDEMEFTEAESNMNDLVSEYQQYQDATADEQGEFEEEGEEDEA
compound,measurement,setting,value
COc1ccc(C(=O)c2[nH]c3cc(Cl)ccc3c2NC(=O)c2cc(OC)c(OC)c(OC)c2)cc1O,IC50,[1],22.2 µM
same,IC50,[2],23.2 µM
same,IC50,[3],32.6 µM
same,IC50,[4],9.28 µM
same,IC50,[5],7.48 µM
same,inhibition,[6],30%
same,IC50,[7],4.35 µM
COc1cc(C(=O)Nc2c(C(=O)c3cccc(Br)c3)[nH]c3cc(Cl)ccc23)cc(OC)c1OC,IC50,[1],26.8 µM
same,IC50,[2],20.8 µM
same,IC50,[3],23 µM
same,IC50,[4],14.1 µM
same,IC50,[5],8.42 µM
same,inhibition,[6],25%
same,IC50,[7],4.1 µM
COc1cc(C(=O)Nc2c(C(=O)c3ccccc3)[nH]c3cc(Cl)ccc23)cc(OC)c1OC,IC50,[1],32.7 µM
same,IC50,[2],11 µM
same,IC50,[3],51.8 µM
same,IC50,[4],45.5 µM
same,IC50,[5],26.9 µM
same,inhibition,[6],41%
same,IC50,[7],> 100 µM
COc1ccc(C(=O)c2[nH]c3cc(OC)ccc3c2NC(=O)c2cc(OC)c(OC)c(OC)c2)cc1,IC50,[1],48.8 µM
same,IC50,[2],26.4 µM
same,IC50,[3],79.3 µM
same,IC50,[4],6.3 µM
same,IC50,[5],18.2 µM
same,inhibition,[6],25%
same,IC50,[7],10.4 µM
COc1cc(C(=O)Nc2c(C(=O)c3ccc(F)cc3)[nH]c3cc(C)ccc23)cc(OC)c1OC,IC50,[1],5.17 µM
same,IC50,[2],6.16 µM
same,IC50,[3],8.89 µM
same,IC50,[4],5.72 µM
same,IC50,[5],8.66 µM
same,inhibition,[6],17%
same,IC50,[7],8.95 µM
COc1ccc(/C=C\c2cc(OC)c(OC)c(OC)c2)cc1O [COMBRETASTATIN A4],IC50,[1],0.00317 µM
same,Activity,[8],18.2%
same,Activity,[9],72.9%
same,IC50,[2],0.00155 µM
same,Activity,[10],8.9%
same,IC50,[3],0.003 µM
same,IC50,[4],0.00189 µM
same,IC50,[5],0.00171 µM
same,IC50,[7],0.00136 µM
COc1ccc(C(=O)c2[nH]c3cc(Cl)ccc3c2NC(=O)c2cc(OC)c(OC)c(OC)c2)cc1,IC50,[1],9.17 µM
same,IC50,[2],8.61 µM
same,IC50,[3],17.6 µM
same,IC50,[4],11.1 µM
same,IC50,[5],11.1 µM
same,inhibition,[6],47%
same,IC50,[7],15.9 µM
COc1cc(C(=O)Nc2c(C(=O)c3ccc(Cl)cc3)[nH]c3cc(C)ccc23)cc(OC)c1OC,IC50,[1],3.22 µM
same,IC50,[2],4.12 µM
same,IC50,[3],3.85 µM
same,IC50,[4],6.25 µM
same,IC50,[5],4.81 µM
same,inhibition,[6],15%
same,IC50,[7],3.59 µM
COc1cc(C(=O)Nc2c(C(=O)c3ccc(Cl)cc3)[nH]c3cc(Cl)ccc23)cc(OC)c1OC,Activity,[11],Dose-dependent effect
same,Activity,[12],41.6%
same,Activity,[13],Active
same,Activity,[14],26.29%
same,Activity,[15],35.92%
same,IC50,[1],6.43 µM
same,Activity,[16],Active
same,Activity,[17],Active
same,Activity,[8],23.66%
same,Activity,[18],31.07%
same,Activity,[9],56.58%
same,IC50,[2],7.92 µM
same,Activity,[19],Active
same,Activity,[10],19.76%
same,Activity,[20],Active
same,Activity,[21],Active
same,IC50,[3],10.9 µM
same,Activity,[22],Active
same,IC50,[4],0.04 µM
same,IC50,[5],3.17 µM
same,Activity,[23],Active
same,IC50,[24],9.5 µM
same,inhibition,[6],59%
same,Activity,[25],Active
same,Activity,[26],Active
same,Activity,[27],33.01%
same,Activity,[28],32.1%
same,Activity,[29],Active
same,IC50,[7],> 100 µM
same,Activity,[30],Active
COc1ccc(C(=O)c2[nH]c3ccccc3c2NC(=O)c2cc(OC)c(OC)c(OC)c2)cc1,IC50,[1],35 µM
same,IC50,[2],7.09 µM
same,IC50,[3],10.7 µM
same,IC50,[4],5.56 µM
same,IC50,[5],10.4 µM
same,inhibition,[6],20%
same,IC50,[7],> 100 µM
COc1cc(C(=O)Nc2c(C(=O)c3ccc(Br)cc3)[nH]c3ccccc23)cc(OC)c1OC,IC50,[1],6.47 µM
same,IC50,[2],7.87 µM
same,IC50,[3],7.14 µM
same,IC50,[4],9.55 µM
same,IC50,[5],10.3 µM
same,inhibition,[6],37%
same,IC50,[7],7.52 µM
COc1cc(C(=O)Nc2c(C(=O)c3ccc(C)cc3)[nH]c3cc(Cl)ccc23)cc(OC)c1OC,IC50,[1],33.6 µM
same,IC50,[2],5.79 µM
same,IC50,[3],34.3 µM
same,IC50,[4],16.6 µM
same,IC50,[5],25.1 µM
same,inhibition,[6],36%
same,IC50,[7],14.2 µM
COc1cc(C(=O)Nc2c(C(=O)c3ccc4ccccc4c3)[nH]c3cc(C)ccc23)cc(OC)c1OC,IC50,[1],> 100 µM
same,IC50,[2],> 100 µM
same,IC50,[3],> 100 µM
same,IC50,[4],> 100 µM
same,IC50,[5],39.8 µM
same,IC50,[7],53.3 µM
